According to ChEMBL document CHEMBL4689842, “EUbOPEN Chemogenomics Library wave 1” (2021):

Tested on: HEK-293T
Experiment: Multiplex assay against HEK293T;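 on Population Tubulin-Different-Phenotype (%): share of the cells with healthy nuclei that show this phenotype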
Assay type: toxicity, cell-based
Settings: human
How it was run: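 At seeding, live cells were stained with Hoechst33342, BioTracker Green Microtubule Cytoskeleton Dye, MitoTracker Red and Annexin V Alexa Fluor 680. After compound addition they were imaged on a CQ1 microscope at 37°C and 5% CO2, and CellPathfinder machine-learning gating sorted them into Hoechst high-intensity objects or normal cells, with normal cells further split into healthy, pyknosed or fragmented nuclei and pyknosed cells into mitotic or apoptotic. Tubulin, mitochondrial-mass and membrane-permeability phenotypes are given as per cents of cells with healthy nuclei.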

[1] = 12 h, 1 µM, compound concentration 1 uM, replicate 1
[2] = 12 h, 1 µM, compound concentration 1 uM, replicate 2
[3] = 12 h, 10 µM, compound concentration 10 uM, replicate 1
[4] = 12 h, 10 µM, compound concentration 10 uM, replicate 2
[5] = 24 h, 1 µM, compound concentration 1 uM, replicate 1
[6] = 24 h, 1 µM, compound concentration 1 uM, replicate 2
[7] = 24 h, 10 µM, compound concentration 10 uM, replicate 1
[8] = 24 h, 10 µM, compound concentration 10 uM, replicate 2
[9] = 48 h, 1 µM, compound concentration 1 uM, replicate 1
[10] = 48 h, 1 µM, compound concentration 1 uM, replicate 2
[11] = 48 h, 10 µM, compound concentration 10 uM, replicate 1
[12] = 48 h, 10 µM, compound concentration 10 uM, replicate 2

## CC(C)(O)CNc1ncc(-c2ccnc(Nc3ccnc(Cl)c3)n2)c(CC2CC2)n1
[1]
  Population Apoptotic (%): 59%
  Population Fragmented Nuclei (%): 14%
  Population Healthy Nuclei (%): 25%
  Population Hoechst High Intensity Objects (%): 16%
  Population Membrane Permeable-Phenotype (%): 4%
  Population Mitochondria Different-Phenotype (%): 90%
  Population Mitotic Cells (%): 40%
  Population Normal (%): 83%
  Population Pyknosed Nuclei (%): 59%
  Population Tubulin-Different-Phenotype (%): 75%
  Total Cell Count: 287
[2]
  Population Apoptotic (%): 17%
  Population Fragmented Nuclei (%): 9%
  Population Healthy Nuclei (%): 23%
  Population Hoechst High Intensity Objects (%): 8%
  Population Membrane Permeable-Phenotype (%): 13%
  Population Mitochondria Different-Phenotype (%): 13%
  Population Mitotic Cells (%): 82%
  Population Normal (%): 91%
  Population Pyknosed Nuclei (%): 67%
  Population Tubulin-Different-Phenotype (%): 31%
  Total Cell Count: 133
[3]
  Population Apoptotic (%): 72%
  Population Fragmented Nuclei (%): 11%
  Population Healthy Nuclei (%): 5%
  Population Hoechst High Intensity Objects (%): 23%
  Population Membrane Permeable-Phenotype (%): 13%
  Population Mitochondria Different-Phenotype (%): 93%
  Population Mitotic Cells (%): 27%
  Population Normal (%): 76%
  Population Pyknosed Nuclei (%): 83%
  Population Tubulin-Different-Phenotype (%): 86%
  Total Cell Count: 381
[4]
  Population Apoptotic (%): 52%
  Population Fragmented Nuclei (%): 4%
  Population Healthy Nuclei (%): 3%
  Population Hoechst High Intensity Objects (%): 14%
  Population Membrane Permeable-Phenotype (%): 28%
  Population Mitochondria Different-Phenotype (%): 85%
  Population Mitotic Cells (%): 47%
  Population Normal (%): 85%
  Population Pyknosed Nuclei (%): 91%
  Population Tubulin-Different-Phenotype (%): 42%
  Total Cell Count: 213
[5]
  Population Apoptotic (%): 49%
  Population Fragmented Nuclei (%): 12%
  Population Healthy Nuclei (%): 28%
  Population Hoechst High Intensity Objects (%): 15%
  Population Membrane Permeable-Phenotype (%): 1%
  Population Mitochondria Different-Phenotype (%): 82%
  Population Mitotic Cells (%): 50%
  Population Normal (%): 84%
  Population Pyknosed Nuclei (%): 58%
  Population Tubulin-Different-Phenotype (%): 89%
  Total Cell Count: 319
[6]
  Population Apoptotic (%): 27%
  Population Fragmented Nuclei (%): 9%
  Population Healthy Nuclei (%): 34%
  Population Hoechst High Intensity Objects (%): 5%
  Population Membrane Permeable-Phenotype (%): 6%
  Population Mitochondria Different-Phenotype (%): 27%
  Population Mitotic Cells (%): 72%
  Population Normal (%): 94%
  Population Pyknosed Nuclei (%): 56%
  Population Tubulin-Different-Phenotype (%): 68%
  Total Cell Count: 145
[7]
  Population Apoptotic (%): 73%
  Population Fragmented Nuclei (%): 15%
  Population Healthy Nuclei (%): 3%
  Population Hoechst High Intensity Objects (%): 23%
  Population Membrane Permeable-Phenotype (%): 11%
  Population Mitochondria Different-Phenotype (%): 100%
  Population Mitotic Cells (%): 26%
  Population Normal (%): 76%
  Population Pyknosed Nuclei (%): 81%
  Population Tubulin-Different-Phenotype (%): 100%
  Total Cell Count: 382
[8]
  Population Apoptotic (%): 64%
  Population Fragmented Nuclei (%): 2%
  Population Healthy Nuclei (%): 2%
  Population Hoechst High Intensity Objects (%): 16%
  Population Membrane Permeable-Phenotype (%): 40%
  Population Mitochondria Different-Phenotype (%): 80%
  Population Mitotic Cells (%): 35%
  Population Normal (%): 83%
  Population Pyknosed Nuclei (%): 94%
  Population Tubulin-Different-Phenotype (%): 40%
  Total Cell Count: 208
[9]
  Population Apoptotic (%): 40%
  Population Fragmented Nuclei (%): 22%
  Population Healthy Nuclei (%): 29%
  Population Hoechst High Intensity Objects (%): 17%
  Population Membrane Permeable-Phenotype (%): 3%
  Population Mitochondria Different-Phenotype (%): 62%
  Population Mitotic Cells (%): 59%
  Population Normal (%): 82%
  Population Pyknosed Nuclei (%): 47%
  Population Tubulin-Different-Phenotype (%): 68%
  Total Cell Count: 360
[10]
  Population Apoptotic (%): 25%
  Population Fragmented Nuclei (%): 5%
  Population Healthy Nuclei (%): 68%
  Population Hoechst High Intensity Objects (%): 5%
  Population Membrane Permeable-Phenotype (%): 10%
  Population Mitochondria Different-Phenotype (%): 10%
  Population Mitotic Cells (%): 75%
  Population Normal (%): 94%
  Population Pyknosed Nuclei (%): 26%
  Population Tubulin-Different-Phenotype (%): 57%
  Total Cell Count: 209
[11]
  Population Apoptotic (%): 72%
  Population Fragmented Nuclei (%): 22%
  Population Healthy Nuclei (%): 1%
  Population Hoechst High Intensity Objects (%): 28%
  Population Membrane Permeable-Phenotype (%): 25%
  Population Mitochondria Different-Phenotype (%): 100%
  Population Mitotic Cells (%): 27%
  Population Normal (%): 71%
  Population Pyknosed Nuclei (%): 76%
  Population Tubulin-Different-Phenotype (%): 100%
  Total Cell Count: 373
[12]
  Population Apoptotic (%): 63%
  Population Fragmented Nuclei (%): 6%
  Population Healthy Nuclei (%): 3%
  Population Hoechst High Intensity Objects (%): 16%
  Population Membrane Permeable-Phenotype (%): 0%
  Population Mitochondria Different-Phenotype (%): 71%
  Population Mitotic Cells (%): 36%
  Population Normal (%): 83%
  Population Pyknosed Nuclei (%): 89%
  Population Tubulin-Different-Phenotype (%): 71%
  Total Cell Count: 212
